Laboratory results: ChEMBL document CHEMBL4257524, “Design and synthesis of conformationally constraint Dyrk1A inhibitors by creating an intramolecular H-bond involving a benzothiazole core” (Medchemcomm, 2018)

What was measured:
[1] = target: T1, Dual specificity tyrosine-phosphorylation-regulated kinase 1B (Homo sapiens, UniProt Q9Y463); assay: Inhibition of full length recombinant human GST-tagged Dyrk1B expressed in baculovirus expression system at 0.5 uM using KKISGRLSPIMTEQ-NH2 peptide as substrate in presence of [gamma-32P]-ATP relative to control
Procedure, shortened: (§1)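 Dyrk1B kinase assay with ATP at 15 μM. Single-point % inhibition measured at 0.5 μM, and IC50 determined. Values are means of at least two independent experiments, each run in duplicate, with standard deviation <10%.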
Target sequence in this assay (Q9Y463 whole entry, looked up): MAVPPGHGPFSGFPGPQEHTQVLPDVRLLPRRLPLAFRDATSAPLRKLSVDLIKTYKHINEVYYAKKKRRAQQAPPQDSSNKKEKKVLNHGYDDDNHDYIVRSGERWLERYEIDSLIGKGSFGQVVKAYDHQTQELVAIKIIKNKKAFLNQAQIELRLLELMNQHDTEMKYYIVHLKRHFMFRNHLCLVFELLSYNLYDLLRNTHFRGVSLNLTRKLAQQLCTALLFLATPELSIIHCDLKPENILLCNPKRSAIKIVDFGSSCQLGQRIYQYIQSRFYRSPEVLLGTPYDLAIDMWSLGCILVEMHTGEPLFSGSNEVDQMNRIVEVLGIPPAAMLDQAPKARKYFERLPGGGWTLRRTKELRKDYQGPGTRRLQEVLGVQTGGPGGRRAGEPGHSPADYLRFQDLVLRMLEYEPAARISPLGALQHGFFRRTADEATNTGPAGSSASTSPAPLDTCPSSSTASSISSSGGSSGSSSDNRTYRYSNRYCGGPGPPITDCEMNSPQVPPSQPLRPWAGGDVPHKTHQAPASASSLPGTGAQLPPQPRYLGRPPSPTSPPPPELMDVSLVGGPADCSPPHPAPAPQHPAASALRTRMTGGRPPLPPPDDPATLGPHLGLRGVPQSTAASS

[2] = target: T2, Dual specificity tyrosine-phosphorylation-regulated kinase 1A (Homo sapiens, UniProt Q13627); assay: Inhibition of recombinant human N-terminal His6-tagged Dyrk1A catalytic domain expressed in Escherichia coli BL21 (DE3) using KKISGRLSPIMTEQ-NH2 peptide as substrate in presence of [gamma-32P]-ATP
[3] = target: T1, Dual specificity tyrosine-phosphorylation-regulated kinase 1B; assay: Inhibition of full length recombinant human GST-tagged Dyrk1B expressed in baculovirus expression system using KKISGRLSPIMTEQ-NH2 peptide as substrate in presence of [gamma-32P]-ATP; procedure, shortened: as §1
Target sequence in this assay (Q9Y463 whole entry): as the sequence (Q9Y463 whole entry, looked up) above

[4] = Half life in human liver S9 fraction assessed as CYP450-mediated compound degradation at 0.3 uM after 15 to 60 mins by LC-MS/MS analysis; format: ADME, subcellular
Procedure, shortened: (§2)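 Pooled human liver S9 fraction incubated with compound at 37 °C. Samples taken at 0, 15, 30 and 60 min, and parent compound quantified by MS. Half-life and parent compound remaining derived from these measurements.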

[5] = target: Cyclin-dependent kinase 5/CDK5 activator 1 (Homo sapiens) (UniProt Q00535+Q15078); assay: Inhibition of full length recombinant human GST-tagged CDK5/His-tagged p25 expressed in baculovirus expression system at 5 uM relative to control
Procedure, shortened: (§3)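 Kinase panel run at a single 5 μM inhibitor concentration with ATP at 100 μM. Activity expressed as % inhibition. Values are means of at least two duplicates.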

[6] = target: T3, Serine/threonine-protein kinase haspin (Homo sapiens) (UniProt Q8TF76); assay: Inhibition of recombinant human N-terminal GST-tagged Haspin expressed in baculovirus expression system at 5 uM relative to control; procedure, shortened: as §3
T3 sequence (whole entry): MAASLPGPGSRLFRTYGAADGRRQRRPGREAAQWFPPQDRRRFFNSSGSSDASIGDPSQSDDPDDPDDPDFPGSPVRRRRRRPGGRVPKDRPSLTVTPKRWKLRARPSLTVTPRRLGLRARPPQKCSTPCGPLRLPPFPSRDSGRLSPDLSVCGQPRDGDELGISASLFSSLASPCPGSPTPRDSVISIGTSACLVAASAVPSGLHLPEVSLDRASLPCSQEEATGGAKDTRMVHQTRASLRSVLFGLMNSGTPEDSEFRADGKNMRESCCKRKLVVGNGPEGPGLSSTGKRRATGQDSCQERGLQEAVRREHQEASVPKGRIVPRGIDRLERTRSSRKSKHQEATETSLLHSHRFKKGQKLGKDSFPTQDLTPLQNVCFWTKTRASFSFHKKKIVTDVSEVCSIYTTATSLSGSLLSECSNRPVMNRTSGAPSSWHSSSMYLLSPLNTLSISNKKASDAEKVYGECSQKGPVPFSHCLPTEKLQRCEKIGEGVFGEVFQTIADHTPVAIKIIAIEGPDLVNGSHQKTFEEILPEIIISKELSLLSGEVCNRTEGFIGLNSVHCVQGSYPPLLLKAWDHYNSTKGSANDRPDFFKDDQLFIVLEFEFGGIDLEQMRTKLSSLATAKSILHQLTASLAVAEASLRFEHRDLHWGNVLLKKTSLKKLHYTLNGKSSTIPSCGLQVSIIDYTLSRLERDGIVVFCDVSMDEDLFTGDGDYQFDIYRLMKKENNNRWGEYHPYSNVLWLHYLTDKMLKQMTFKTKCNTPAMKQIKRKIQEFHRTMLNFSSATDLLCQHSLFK

[7] = target: Homeodomain-interacting protein kinase 1 (Homo sapiens) (UniProt Q86Z02); assay: Inhibition of recombinant human GST-tagged HIPK1 expressed in baculovirus expression system at 5 uM relative to control; procedure, shortened: as §3
[8] = target: T4, Serine/threonine-protein kinase 17A (Homo sapiens) (UniProt Q9UEE5); assay: Inhibition of full length recombinant human GST-tagged STK17A expressed in baculovirus expression system at 5 uM relative to control; procedure, shortened: as §3
T4 sequence (whole entry): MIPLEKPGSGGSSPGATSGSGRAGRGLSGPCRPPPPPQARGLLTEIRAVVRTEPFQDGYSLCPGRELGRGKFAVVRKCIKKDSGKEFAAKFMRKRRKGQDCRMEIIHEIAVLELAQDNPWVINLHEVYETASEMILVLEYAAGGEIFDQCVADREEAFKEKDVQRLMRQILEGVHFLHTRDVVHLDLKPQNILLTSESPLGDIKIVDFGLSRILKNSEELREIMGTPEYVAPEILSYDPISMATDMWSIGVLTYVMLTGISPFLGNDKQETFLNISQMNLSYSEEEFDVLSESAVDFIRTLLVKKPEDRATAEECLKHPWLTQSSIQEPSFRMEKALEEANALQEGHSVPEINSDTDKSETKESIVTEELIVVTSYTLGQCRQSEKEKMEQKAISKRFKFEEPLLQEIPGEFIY

[9] = target: BDNF/NT-3 growth factors receptor (Homo sapiens) (UniProt Q16620); assay: Inhibition of recombinant human His-tagged NTRK2 expressed in baculovirus expression system at 5 uM relative to control; procedure, shortened: as §3
Homo sapiens [10] = species on record: Homo sapiens; assay: Selectivity ratio of IC50 for full length recombinant human GST-tagged Dyrk1B to IC50 for recombinant human N-terminal His6-tagged Dyrk1A catalytic domain
Procedure, shortened: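 Ratio of Dyrk1B IC50 to Dyrk1A IC50. Both IC50s determined with ATP at 15 μM, from means of at least two independent duplicate experiments.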

[11] = target: Casein kinase I isoform delta (Homo sapiens) (UniProt P48730); assay: Inhibition of full length recombinant human GST-tagged CK1delta expressed in baculovirus expression system at 5 uM relative to control; procedure, shortened: as §3
[12] = target: SRSF protein kinase 1 (Homo sapiens) (UniProt Q96SB4); assay: Inhibition of full length recombinant human His-tagged SRPK1 expressed in baculovirus expression system at 5 uM relative to control; procedure, shortened: as §3
[13] = target: T5, Dual specificity protein kinase CLK1 (Homo sapiens, UniProt P49759); assay: Inhibition of recombinant GST-tagged human CLK1 expressed in Escherichia coli at 5 uM using RSRSRSRSR peptide as substrate in presence of [gamma-32P]-ATP
Target sequence in this assay (P49759 whole entry, looked up): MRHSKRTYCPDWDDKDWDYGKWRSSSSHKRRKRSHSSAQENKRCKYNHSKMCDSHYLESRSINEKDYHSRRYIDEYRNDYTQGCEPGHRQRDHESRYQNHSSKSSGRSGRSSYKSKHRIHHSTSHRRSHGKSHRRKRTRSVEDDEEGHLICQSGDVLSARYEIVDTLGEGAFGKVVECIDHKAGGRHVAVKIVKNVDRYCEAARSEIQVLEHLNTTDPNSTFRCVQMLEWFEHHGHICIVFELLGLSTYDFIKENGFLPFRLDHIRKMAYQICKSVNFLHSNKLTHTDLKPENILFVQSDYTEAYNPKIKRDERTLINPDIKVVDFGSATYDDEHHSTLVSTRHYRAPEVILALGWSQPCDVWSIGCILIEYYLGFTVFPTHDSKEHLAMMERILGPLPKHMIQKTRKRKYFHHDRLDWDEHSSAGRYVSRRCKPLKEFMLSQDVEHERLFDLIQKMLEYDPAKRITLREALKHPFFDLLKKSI

[14] = target: Myosin light chain kinase, smooth muscle (Homo sapiens) (UniProt Q15746); assay: Inhibition of full length recombinant human GST-tagged MLCK expressed in baculovirus expression system at 5 uM relative to control; procedure, shortened: as §3
[15] = target: T5, Dual specificity protein kinase CLK1; assay: Inhibition of recombinant GST-tagged human CLK1 expressed in Escherichia coli using RSRSRSRSR peptide as substrate in presence of [gamma-32P]-ATP
Procedure, shortened: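 CLK1 IC50 determined in kinase assay with ATP at 15 μM.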
Target sequence in this assay (P49759 whole entry): as the sequence (P49759 whole entry, looked up) above

[16] = target: Serine/threonine-protein kinase pim-1 (Homo sapiens) (UniProt P11309); assay: Inhibition of full length recombinant human His-tagged PIM1 expressed in baculovirus expression system at 5 uM relative to control; procedure, shortened: as §3
[17] = Drug metabolism in human liver S9 fraction assessed as CYP450-mediated metabolite formation by measuring parent compound remaining at 0.3 uM after 60 mins by LC-MS/MS analysis; format: ADME, subcellular; conditions: s9, 1 h; procedure, shortened: as §2
Homo sapiens [18] = species on record: Homo sapiens; assay: Selectivity ratio of IC50 for recombinant GST-tagged human CLK1 to IC50 for recombinant human N-terminal His6-tagged Dyrk1A catalytic domain
[19] = target: T2, Dual specificity tyrosine-phosphorylation-regulated kinase 1A; assay: Inhibition of recombinant human N-terminal His6-tagged Dyrk1A catalytic domain expressed in Escherichia coli BL21 (DE3) at 5 uM using KKISGRLSPIMTEQ-NH2 peptide as substrate in presence of [gamma-32P]-ATP relative to control; procedure, shortened: as §3

Chain of Casein kinase I isoform delta (Homo sapiens) (P48730 whole entry, looked up, canonical isoform): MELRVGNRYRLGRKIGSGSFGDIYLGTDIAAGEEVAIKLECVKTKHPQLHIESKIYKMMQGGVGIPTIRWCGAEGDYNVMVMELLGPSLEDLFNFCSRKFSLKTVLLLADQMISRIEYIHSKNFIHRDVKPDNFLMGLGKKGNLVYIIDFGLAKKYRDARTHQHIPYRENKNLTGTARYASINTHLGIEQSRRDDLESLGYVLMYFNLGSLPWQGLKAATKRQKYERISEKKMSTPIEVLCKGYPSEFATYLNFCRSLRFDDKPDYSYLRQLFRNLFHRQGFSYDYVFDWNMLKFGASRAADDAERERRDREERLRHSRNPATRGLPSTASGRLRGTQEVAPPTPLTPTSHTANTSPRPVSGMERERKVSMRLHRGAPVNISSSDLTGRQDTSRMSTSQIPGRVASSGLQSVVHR
Chain of BDNF/NT-3 growth factors receptor (Homo sapiens) (Q16620 32-822 limits assumed): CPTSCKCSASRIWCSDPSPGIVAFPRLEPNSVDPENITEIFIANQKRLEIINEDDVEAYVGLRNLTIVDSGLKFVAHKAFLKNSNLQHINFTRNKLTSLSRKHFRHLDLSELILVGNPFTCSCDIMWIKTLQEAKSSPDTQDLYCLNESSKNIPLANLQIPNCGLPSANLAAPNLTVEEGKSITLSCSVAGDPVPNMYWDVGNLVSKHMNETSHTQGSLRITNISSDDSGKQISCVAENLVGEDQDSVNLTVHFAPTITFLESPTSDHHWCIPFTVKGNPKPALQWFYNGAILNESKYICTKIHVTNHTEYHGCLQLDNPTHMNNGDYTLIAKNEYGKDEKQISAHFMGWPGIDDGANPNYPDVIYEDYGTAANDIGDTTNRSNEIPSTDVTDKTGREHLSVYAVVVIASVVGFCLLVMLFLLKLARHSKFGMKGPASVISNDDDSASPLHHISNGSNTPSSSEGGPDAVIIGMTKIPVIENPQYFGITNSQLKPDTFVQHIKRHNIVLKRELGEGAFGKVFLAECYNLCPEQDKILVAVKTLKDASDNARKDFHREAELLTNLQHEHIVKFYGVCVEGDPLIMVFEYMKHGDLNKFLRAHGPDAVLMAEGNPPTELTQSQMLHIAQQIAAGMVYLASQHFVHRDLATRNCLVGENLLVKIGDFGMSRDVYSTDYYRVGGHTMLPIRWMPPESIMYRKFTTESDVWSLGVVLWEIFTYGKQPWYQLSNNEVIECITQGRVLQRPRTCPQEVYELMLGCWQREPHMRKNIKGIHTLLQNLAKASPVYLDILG
Chain of Myosin light chain kinase, smooth muscle (Homo sapiens) (Q15746 whole entry): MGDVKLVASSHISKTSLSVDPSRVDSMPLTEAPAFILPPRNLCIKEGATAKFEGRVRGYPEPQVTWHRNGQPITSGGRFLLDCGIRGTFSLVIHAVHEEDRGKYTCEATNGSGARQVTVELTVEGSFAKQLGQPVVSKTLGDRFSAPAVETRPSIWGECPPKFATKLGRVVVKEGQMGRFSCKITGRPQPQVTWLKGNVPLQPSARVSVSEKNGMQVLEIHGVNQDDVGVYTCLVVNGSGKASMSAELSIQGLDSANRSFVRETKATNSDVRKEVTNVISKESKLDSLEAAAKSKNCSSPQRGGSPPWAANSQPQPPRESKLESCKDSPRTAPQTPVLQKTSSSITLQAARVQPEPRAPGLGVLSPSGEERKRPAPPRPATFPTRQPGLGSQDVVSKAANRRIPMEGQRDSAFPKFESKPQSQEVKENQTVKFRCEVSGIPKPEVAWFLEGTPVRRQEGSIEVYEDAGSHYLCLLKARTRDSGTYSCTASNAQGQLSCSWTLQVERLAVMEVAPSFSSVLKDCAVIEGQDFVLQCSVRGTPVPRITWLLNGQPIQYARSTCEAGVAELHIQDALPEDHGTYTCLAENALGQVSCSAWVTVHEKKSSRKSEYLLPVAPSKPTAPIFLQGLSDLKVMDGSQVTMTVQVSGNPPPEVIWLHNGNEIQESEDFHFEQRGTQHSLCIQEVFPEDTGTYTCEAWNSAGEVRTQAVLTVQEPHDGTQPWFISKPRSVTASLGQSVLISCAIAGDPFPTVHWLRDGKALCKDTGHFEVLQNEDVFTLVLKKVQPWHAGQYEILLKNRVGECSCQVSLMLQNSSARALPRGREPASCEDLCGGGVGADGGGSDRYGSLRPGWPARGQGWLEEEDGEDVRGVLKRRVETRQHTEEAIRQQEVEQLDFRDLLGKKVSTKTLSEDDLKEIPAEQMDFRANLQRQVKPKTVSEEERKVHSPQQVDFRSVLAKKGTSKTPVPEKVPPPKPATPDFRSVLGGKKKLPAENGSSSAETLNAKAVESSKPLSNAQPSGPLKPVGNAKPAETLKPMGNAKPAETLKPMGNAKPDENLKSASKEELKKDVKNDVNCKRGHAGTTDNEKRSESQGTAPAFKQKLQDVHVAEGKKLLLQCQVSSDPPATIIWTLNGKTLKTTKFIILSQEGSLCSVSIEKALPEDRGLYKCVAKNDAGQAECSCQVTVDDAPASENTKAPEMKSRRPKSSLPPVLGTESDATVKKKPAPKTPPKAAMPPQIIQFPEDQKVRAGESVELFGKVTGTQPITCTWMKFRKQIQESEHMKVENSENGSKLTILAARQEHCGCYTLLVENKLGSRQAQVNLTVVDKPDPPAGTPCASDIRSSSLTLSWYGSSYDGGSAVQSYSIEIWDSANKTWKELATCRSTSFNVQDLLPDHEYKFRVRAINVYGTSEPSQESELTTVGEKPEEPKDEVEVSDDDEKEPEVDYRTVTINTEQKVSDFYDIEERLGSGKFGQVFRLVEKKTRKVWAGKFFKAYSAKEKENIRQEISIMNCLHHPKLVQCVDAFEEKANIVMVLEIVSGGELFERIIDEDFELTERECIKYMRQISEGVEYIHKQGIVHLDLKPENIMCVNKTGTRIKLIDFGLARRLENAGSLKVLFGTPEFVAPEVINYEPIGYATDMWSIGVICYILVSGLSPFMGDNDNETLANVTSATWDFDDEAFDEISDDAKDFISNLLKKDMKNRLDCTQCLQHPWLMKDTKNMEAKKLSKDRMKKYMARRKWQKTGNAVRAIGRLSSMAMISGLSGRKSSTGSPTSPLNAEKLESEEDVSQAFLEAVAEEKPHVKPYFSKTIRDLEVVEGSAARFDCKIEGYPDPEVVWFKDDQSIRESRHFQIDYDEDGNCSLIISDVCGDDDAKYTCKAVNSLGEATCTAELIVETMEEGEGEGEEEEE

**Q.** For O=C(Nc1nc2ccc(O)cc2s1)Oc1ccccc1, which inhibition [1] is on record?
**A.** Its inhibition is 0%.

**Q.** Which results are given for O=C(Nc1cccc(O)c1)Nc1nc2ccc(O)cc2s1?
**A.** IC50 [2]: 0.134 µM; IC50 [3]: 0.37 µM; inhibition [1]: 54.6%

**Q.** With O=C(Cc1cccc(O)c1)Nc1nc2ccc(O)cc2s1 as the compound, how does the inhibition [1] read?
**A.** Its inhibition is 0%.

**Q.** For C[C@]12CC[C@H]3[C@@H](CCC4=CC(=O)CC[C@@]43C)[C@@H]1CC[C@@H]2O [TESTOSTERONE], which half-life at 0.3 µM [4] is on record?
**A.** The half-life at 0.3 µM was 9.6 min.

**Q.** Which results are given for CN1CCN(C(=O)c2ccc(NC(=O)Nc3nc4ccc(O)cc4s3)cc2)CC1?
**A.** half-life at 0.3 µM [4]: > 60 min; inhibition [5]: 2%; inhibition [6]: 1%; IC50 [2]: 0.095 µM; IC50 [3]: 1.51 µM; inhibition [7]: 50%; inhibition [8]: 39%; inhibition [9]: 13%; inhibition [1]: 21%; Ratio IC50 (Homo sapiens [10]): 16; inhibition [11]: 9%; inhibition [12]: 5%; inhibition [13]: 72%; inhibition [14]: 45%; IC50 [15]: 0.73 µM; inhibition [16]: 29%; Stability [17]: 88%; Ratio IC50 (Homo sapiens [18]): > 7; inhibition [19]: 85%

**Q.** With COc1ccc2nc(NC(=O)Oc3ccccc3)sc2c1 as the compound, how does the inhibition [1] read?
**A.** Its inhibition is 0%.

**Q.** For COc1ccc2nc(NC(=O)Nc3ccc(C(=O)N4CCN(C)CC4)cc3)sc2c1, which inhibition [1] is on record?
**A.** The inhibition was 0%.

**Q.** Which inhibition [1] does the source give for COc1ccc2nc(NC(=O)NCCCN3CCN(C)CC3)sc2c1 here?
**A.** The inhibition was 0%.

**Q.** With O=C(Nc1ccccc1)Nc1nc2ccc(O)cc2s1 as the compound, how does the IC50 [2] read?
**A.** Its IC50 is 0.163 µM.

**Q.** What about the IC50 [3] of the same compound?
**A.** The IC50 was 0.71 µM.

**Q.** And the inhibition [1]?
**A.** The inhibition was 43.6%.

**Q.** For COc1ccc2nc(NC(=O)Nc3ccc(C(=O)O)cc3)sc2c1, which inhibition [1] is on record?
**A.** Its inhibition is 0%.

**Q.** With COc1ccc2nc(NC(=O)Nc3ccc(C(=O)NCc4ccccc4)cc3)sc2c1 as the compound, how does the inhibition [1] read?
**A.** The inhibition was 0%.

**Q.** Which inhibition [1] does the source give for O=C(Nc1ccccc1)Nc1nnc(-c2ccncc2)s1 here?
**A.** The inhibition was 12%.

**Q.** Which inhibition [1] does the source give for COc1ccc2nc(NC(=O)Nc3ccccc3)sc2c1 here?
**A.** The inhibition was 0%.

**Q.** For COc1ccc2nc(NC(=O)NCCN3CCOCC3)sc2c1, which inhibition [1] is on record?
**A.** The inhibition was 0%.

**Q.** With COc1cccc(CC(=O)Nc2nc3ccc(OC)cc3s2)c1 as the compound, how does the inhibition [1] read?
**A.** Its inhibition is 25%.

**Q.** For O=C(Nc1ccc(C(=O)NCc2ccccc2)cc1)Nc1nc2ccc(O)cc2s1, which half-life at 0.3 µM [4] is on record?
**A.** Its half-life at 0.3 µM is 33 min.

**Q.** What about the IC50 [2] of the same compound?
**A.** Its IC50 is 0.063 µM.

**Q.** What about the IC50 [3] of the same compound?
**A.** The IC50 was 0.13 µM.

**Q.** What about the inhibition [1] of the same compound?
**A.** Its inhibition is 69%.
